Reference: ChEMBL document CHEMBL1649143, “In vitro activities of fluconazole and voriconazole against clinical isolates of Candida spp. determined by disk diffusion testing in Turin, Italy” (2009)
Values after ≈ are worked out from the molar mass of the structure shown.

What was measured:
[1] = system: Nakaseomyces glabratus; assay: Antifungal activity against Candida glabrata assessed as dose dependent percent susceptible isolates at 25 ug/disc by CLSI M44-A disk diffusion method; assay type: functional
Outline: (§1)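 Agar disk diffusion per CLSI M44-A on clinical Candida isolates collected in Turin, Italy; 1,024 isolates tested in total. Each isolate was classed as susceptible (S), susceptible-dose dependent (SDD) or resistant (R), and the percentage of isolates per species in each category was reported.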

[2] = Antifungal activity against Candida humicola assessed as percent susceptible isolates at 25 ug/disc by CLSI M44-A disk diffusion method; assay type: functional
Outline: (§2)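 Clinical yeast isolates tested by agar disk diffusion per CLSI M44-A. Zone diameters were converted to MICs by an automated zone-reading system applying species-specific linear regression against reference dilution MICs. Isolates were classed as susceptible, susceptible-dose dependent or resistant using CLSI MIC breakpoints, and reported as number and percent susceptible per species.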

[3] = system: Candida parapsilosis; assay: Antifungal activity against Candida parapsilosis assessed as percent susceptible isolates at 25 ug/disc by CLSI M44-A disk diffusion method; assay type: functional; outline: as §1
[4] = system: Pichia kudriavzevii; assay: Antifungal activity against Candida krusei assessed as percent resistant isolates at 25 ug/disc by CLSI M44-A disk diffusion method; assay type: functional; outline: as §1
[5] = system: Candida tropicalis; assay: Antifungal activity against Candida tropicalis assessed as percent susceptible isolates at 25 ug/disc by CLSI M44-A disk diffusion method; assay type: functional; outline: as §1
[6] = system: Kluyveromyces marxianus; assay: Antifungal activity against Candida kefyr by reference dilution method; assay type: functional
[7] = system: Clavispora lusitaniae; assay: Antifungal activity against Candida lusitaniae assessed as percent susceptible isolates at 25 ug/disc by CLSI M44-A disk diffusion method; assay type: functional; outline: as §2
[8] = system: Kluyveromyces marxianus; assay: Antifungal activity against Candida kefyr assessed as percent susceptible isolates at 25 ug/disc by CLSI M44-A disk diffusion method; assay type: functional; outline: as §1
[9] = system: Pichia kudriavzevii; assay: Antifungal activity against Candida krusei by reference dilution method; assay type: functional
[10] = Antifungal activity against Candida holmii assessed as percent susceptible isolates at 25 ug/disc by CLSI M44-A disk diffusion method; assay type: functional; details: Kazachstania exigua; outline: as §2
[11] = system: Candida; assay: Antifungal activity against Candida sp. by reference dilution method; assay type: functional
[12] = system: Candida albicans; assay: Antifungal activity against Candida albicans assessed as dose dependent percent susceptible isolates at 25 ug/disc by CLSI M44-A disk diffusion method; assay type: functional; outline: as §1
[13] = system: Pichia norvegensis; assay: Antifungal activity against Candida norvegensis assessed as dose dependent percent susceptible isolates at 25 ug/disc by CLSI M44-A disk diffusion method; assay type: functional; outline: as §1
[14] = system: Cyberlindnera jadinii; assay: Antifungal against Candida utilis assessed as percent susceptible isolates at 25 ug/disc by CLSI M44-A disk diffusion method; assay type: functional; outline: as §2
[15] = system: Nakaseomyces glabratus; assay: Antifungal activity against Candida glabrata assessed as percent resistant isolates at 25 ug/disc by CLSI M44-A disk diffusion method; assay type: functional; outline: as §1
[16] = system: Candida tropicalis; assay: Antifungal activity against Candida tropicalis assessed as percent resistant isolates at 25 ug/disc by CLSI M44-A disk diffusion method; assay type: functional; outline: as §1
[17] = system: Candida albicans; assay: Antifungal activity against Candida albicans assessed as percent resistant isolates at 25 ug/disc by CLSI M44-A disk diffusion method; assay type: functional; outline: as §1
[18] = system: Diutina rugosa; assay: Antifungal activity against Candida rugosa assessed as percent susceptible isolates at 25 ug/disc by CLSI M44-A disk diffusion method; assay type: functional; outline: as §2
[19] = system: Candida parapsilosis; assay: Antifungal activity against Candida parapsilosis assessed as dose dependent percent susceptible isolates at 25 ug/disc by CLSI M44-A disk diffusion method; assay type: functional; outline: as §1
[20] = system: Pichia norvegensis; assay: Antifungal activity against Candida norvegensis assessed as percent resistant isolates at 25 ug/disc by CLSI M44-A disk diffusion method; assay type: functional; outline: as §1
[21] = system: [Candida] intermedia; assay: Antifungal activity against Candida intermedia assessed as percent susceptible isolates at 25 ug/disc by CLSI M44-A disk diffusion method; assay type: functional, Sungouiella intermedia; outline: as §2
[22] = system: Nakaseomyces glabratus; assay: Antifungal activity against Candida glabrata by reference dilution method; assay type: functional
[23] = system: Pichia kudriavzevii; assay: Antifungal activity against Candida krusei assessed as percent susceptible isolates at 25 ug/disc by CLSI M44-A disk diffusion method; assay type: functional; outline: as §1
[24] = system: Candida albicans; assay: Antifungal activity against Candida albicans by reference dilution method; assay type: functional
[25] = system: Nakaseomyces glabratus; assay: Antifungal activity against Candida glabrata assessed as percent susceptible isolates at 25 ug/disc by CLSI M44-A disk diffusion method; assay type: functional; outline: as §1
[26] = system: Candida tropicalis; assay: Antifungal activity against Candida tropicalis by reference dilution method; assay type: functional
[27] = Antifungal activity against Candida membranifaciens assessed as percent susceptible isolates at 25 ug/disc by CLSI M44-A disk diffusion method; assay type: functional; outline: as §2
[28] = system: Pichia fermentans; assay: Antifungal activity against Candida lambica assessed as percent susceptible isolates at 25 ug/disc by CLSI M44-A disk diffusion method; assay type: functional; outline: as §2
[29] = system: Candida tropicalis; assay: Antifungal activity against Candida tropicalis assessed as dose dependent percent susceptible isolates at 25 ug/disc by CLSI M44-A disk diffusion method; assay type: functional; outline: as §1
[30] = system: Candida parapsilosis; assay: Antifungal activity against Candida parapsilosis by reference dilution method; assay type: functional; details: Lodderomyces parapsilosis
[31] = system: Pichia norvegensis; assay: Antifungal activity against Candida norvegensis by reference dilution method; assay type: functional
[32] = system: Kluyveromyces marxianus; assay: Antifungal activity against Candida kefyr assessed as percent resistant isolates at 25 ug/disc by CLSI M44-A disk diffusion method; assay type: functional; outline: as §1
[33] = system: Pichia kudriavzevii; assay: Antifungal activity against Candida krusei assessed as dose dependent percent susceptible isolates at 25 ug/disc by CLSI M44-A disk diffusion method; assay type: functional; outline: as §1
[34] = system: Candida albicans; assay: Antifungal activity against Candida albicans assessed as percent susceptible isolates at 25 ug/disc by CLSI M44-A disk diffusion method; assay type: functional; outline: as §1

Compound `OC(Cn1cncn1)(Cn1cncn1)c1ccc(F)cc1F` [FLUCONAZOLE] has an Activity [1] of 9%, an Activity [2] of 92.9% and an Activity [3] of 96%. The Activity [4] was 68%, the Activity [5] was 92% and the MIC50 [6] was 0.25 µg/mL (≈ 0.816 µM). For the same compound, the MIC90 [6] was 0.25 µg/mL (≈ 0.816 µM), the Activity [7] was 92.9% and the Activity [8] was 96%. For the same compound, the MIC50 [9] was 128 µg/mL (≈ 418 µM), the MIC90 [9] was 256 µg/mL (≈ 836 µM) and the Activity [10] was 92.9%. The MIC50 [11] was 2 µg/mL (≈ 6.53 µM), the MIC90 [11] was 128 µg/mL (≈ 418 µM) and the Activity [12] was 1%. It also gave an Activity [13] of 21%, an Activity [14] of 92.9% and an Activity [15] of 9%. It also gave an Activity [16] of 5%, an Activity [17] of 1% and an Activity [18] of 92.9%. The Activity [19] was 4%, the Activity [20] was 79% and the Activity [21] was 92.9%. It also gave an MIC50 [22] of 4 µg/mL (≈ 13.1 µM), an MIC90 [22] of 64 µg/mL (≈ 209 µM) and an Activity [23] of 11%. For the same compound, the MIC50 [24] was 0.5 µg/mL (≈ 1.63 µM), the MIC90 [24] was 4 µg/mL (≈ 13.1 µM) and the Activity [25] was 82%. The MIC50 [26] was 2 µg/mL (≈ 6.53 µM), the MIC90 [26] was 16 µg/mL (≈ 52.2 µM) and the Activity [27] was 92.9%. For the same compound, the Activity [28] was 92.9%, the Activity [29] was 3% and the MIC50 [30] was 0.5 µg/mL (≈ 1.63 µM). It also gave an MIC90 [30] of 4 µg/mL (≈ 13.1 µM), an MIC50 [31] of 128 µg/mL (≈ 418 µM) and an MIC90 [31] of 256 µg/mL (≈ 836 µM). It also gave an Activity [32] of 4%, an Activity [33] of 21% and an Activity [34] of 98%.
